Assays:
[1] = tested on: AGS (human gastric adenocarcinoma); experiment: SRB cytotoxicity assay, AGS cells; format: cell-based; conditions: read-out: IC50 AGS; SRB, 72 h treatment, mean ± SD
Method in brief: (§1)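 Cells plated at 3 × 10³ per well and left 24 h to attach at 37 °C, 5% CO₂. Test compound at 0–100 µM from ethanol stocks (1% final ethanol) for 72 h. Fixation in TCA (10% final), staining with 0.1% SRB, dye solubilized in 10 mM Tris, A540. Viability relative to 1% ethanol vehicle. IC50 from a four-parameter logistic fit with 95% CI; triplicate, three independent runs, mean ± SD. SI = IC50 in GES-1 divided by IC50 in the cancer line.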

[2] = tested on: HT-29 (human colorectal adenocarcinoma); experiment: SRB cytotoxicity assay, HT-29 cells; format: cell-based; conditions: read-out: IC50 HT-29; SRB, 72 h treatment, mean ± SD
Method in brief: as §1

[3] = tested on: PC-3 (human prostate cancer); experiment: SRB cytotoxicity assay, PC-3 cells; format: cell-based; conditions: read-out: IC50 PC-3; SRB, 72 h treatment, mean ± SD
Method in brief: as §1

[4] = tested on: GES-1 (healthy gastric epithelial cells); experiment: SRB cytotoxicity assay, GES-1 non-tumor cells; format: cell-based, human; conditions: read-out: IC50 GES-1, 72 h treatment, mean ± SD
[5] = DPPH radical scavenging assay; format: biochemical; conditions: concentration to scavenge 50% of radicals, 15 min, mean ± SD
Method in brief: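 Test compound solutions (5–400 µg/mL, concentration before mixing) were added to 50 µM ethanolic DPPH and kept 15 min at room temperature in the dark, then read at 517 nm. A blank with solvent in place of compound served as control. IC50 came from linear regression of % scavenging against concentration. Three independent experiments in triplicate, mean ± SD.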

[6] = ABTS radical scavenging assay; format: biochemical; conditions: concentration to scavenge 50% of radicals, mean ± SD
Method in brief: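 ABTS radical cation generated by reacting ABTS with potassium persulfate, then diluted to an absorbance of about 0.700 at 732 nm. Test compound at several concentrations was mixed with the ABTS⁺ solution and the fall in absorbance recorded. Percent scavenging was calculated against a solvent control, with ascorbic acid as reference antioxidant. Three independent experiments in triplicate, mean ± SD.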

human erythrocytes = experiment: Hemolysis assay; format: cell-based; conditions: for Hemolysis (%): 30 min, 37 °C
Method in brief: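 Donor blood was collected in EDTA. RBCs were pelleted at 500 × g for 10 min, washed three times in PBS and resuspended in PBS. Cells were exposed to test compound at 10–300 µg/mL for 30 min at 37 °C with gentle agitation, then spun at 1000 × g for 5 min; supernatant hemoglobin was read at 540 nm. Deionized water defined 100% and PBS 0% hemolysis. Triplicate, three independent repeats.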

DPPH IC50 [5]: inactive
ABTS IC50 [6]: inactive
IC50 ([6]; read-out: ABTS IC50): > 2630 µM
SMILES: CC12CCC(CC1=O)C2(C)C (centres unmarked) [Compound 2, camphor, reference compound]
IC50 [1]: > 100 µM
IC50 [2]: > 100 µM
IC50 [3]: > 100 µM
IC50 [4]: 322.7 ± 1.7 µM
Hemolysis (%) (human erythrocytes; 10 µg/mL): 5.25%
Hemolysis (%) (human erythrocytes; 25 µg/mL): 6.55%
Hemolysis (%) (human erythrocytes; 50 µg/mL): 9.61%
Hemolysis (%) (human erythrocytes; 100 µg/mL): 11.29%
Hemolysis (%) (human erythrocytes; 200 µg/mL): 16.16%
Hemolysis (%) (human erythrocytes; 300 µg/mL): 16.62%
Hemolysis, result in words (human erythrocytes; 10–300 µg/mL): concentration dependent increase in hemolysis

Reference: PMC12705676 (Scientific Reports, 2025)
